Laboratory results from ChEMBL document CHEMBL1944548, “Discovery of kinase spectrum selective macrocycle (16E)-14-methyl-20-oxa-5,7,14,26-tetraazatetracyclo[19.3.1.1(2,6).1(8,12)]heptacosa-1(25),2(26),3,5,8(27),9,11,16,21,23-decaene (SB1317/TG02), a potent inhibitor of cyclin dependent kinases (CDKs), Janus kinase 2 (JAK2), and fms-like tyrosine …” (J Med Chem, 2012).
≈ marks a conversion by molar mass, not a printed value.

Columns and labels:
[1] = molecular target: T1, Receptor-type tyrosine-protein kinase FLT3 (Homo sapiens, UniProt P36888); experiment: Inhibition of recombinant Flt3 using poly(Glu,Tyr) as substrate after 2 hrs by luminescence assay
T1 sequence (P36888 whole entry): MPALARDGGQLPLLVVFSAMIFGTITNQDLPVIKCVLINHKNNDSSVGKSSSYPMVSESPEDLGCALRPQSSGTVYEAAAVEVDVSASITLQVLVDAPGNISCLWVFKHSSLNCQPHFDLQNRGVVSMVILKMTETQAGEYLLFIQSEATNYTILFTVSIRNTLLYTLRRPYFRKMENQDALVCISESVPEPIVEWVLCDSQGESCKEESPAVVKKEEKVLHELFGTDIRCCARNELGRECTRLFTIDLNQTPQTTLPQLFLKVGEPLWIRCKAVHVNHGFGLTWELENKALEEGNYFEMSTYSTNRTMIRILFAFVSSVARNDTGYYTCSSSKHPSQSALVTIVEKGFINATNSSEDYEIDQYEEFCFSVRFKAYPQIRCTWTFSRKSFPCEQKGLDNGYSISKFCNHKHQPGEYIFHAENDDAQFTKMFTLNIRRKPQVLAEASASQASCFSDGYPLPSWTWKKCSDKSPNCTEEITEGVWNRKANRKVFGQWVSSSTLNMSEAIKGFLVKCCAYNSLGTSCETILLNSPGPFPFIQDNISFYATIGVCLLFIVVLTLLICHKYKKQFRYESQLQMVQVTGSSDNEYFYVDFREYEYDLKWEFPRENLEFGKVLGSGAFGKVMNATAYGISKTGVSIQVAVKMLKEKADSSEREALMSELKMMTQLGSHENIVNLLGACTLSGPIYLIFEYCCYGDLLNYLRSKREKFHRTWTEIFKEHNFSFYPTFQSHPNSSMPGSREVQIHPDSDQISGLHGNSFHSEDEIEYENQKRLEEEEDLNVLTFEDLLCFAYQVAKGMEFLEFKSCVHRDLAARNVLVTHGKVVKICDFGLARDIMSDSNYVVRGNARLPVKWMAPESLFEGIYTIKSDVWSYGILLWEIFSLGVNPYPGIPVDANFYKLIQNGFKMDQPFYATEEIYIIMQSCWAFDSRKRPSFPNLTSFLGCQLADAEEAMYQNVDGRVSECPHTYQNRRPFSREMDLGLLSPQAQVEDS

[2] = molecular target: Cyclin-dependent kinase 2/cyclin A (Homo sapiens, UniProt P24941); experiment: Inhibition of recombinant Cdk2/cyclin A using RbING as substrate after 2 hrs by luminescence assay; type: protein-complex assay
[3] = Solubility of the compound in PBS buffer at 250 uM at pH 7 by UV spectrophotometry; type: physicochemical
[4] = molecular target: Tyrosine-protein kinase JAK2 (Homo sapiens, UniProt O60674); experiment: Inhibition of recombinant JAK2 using poly(Glu,Ala,Tyr) as substrate after 2 hrs by luminescence assay
Tyrosine-protein kinase JAK2, sequence (O60674 whole entry): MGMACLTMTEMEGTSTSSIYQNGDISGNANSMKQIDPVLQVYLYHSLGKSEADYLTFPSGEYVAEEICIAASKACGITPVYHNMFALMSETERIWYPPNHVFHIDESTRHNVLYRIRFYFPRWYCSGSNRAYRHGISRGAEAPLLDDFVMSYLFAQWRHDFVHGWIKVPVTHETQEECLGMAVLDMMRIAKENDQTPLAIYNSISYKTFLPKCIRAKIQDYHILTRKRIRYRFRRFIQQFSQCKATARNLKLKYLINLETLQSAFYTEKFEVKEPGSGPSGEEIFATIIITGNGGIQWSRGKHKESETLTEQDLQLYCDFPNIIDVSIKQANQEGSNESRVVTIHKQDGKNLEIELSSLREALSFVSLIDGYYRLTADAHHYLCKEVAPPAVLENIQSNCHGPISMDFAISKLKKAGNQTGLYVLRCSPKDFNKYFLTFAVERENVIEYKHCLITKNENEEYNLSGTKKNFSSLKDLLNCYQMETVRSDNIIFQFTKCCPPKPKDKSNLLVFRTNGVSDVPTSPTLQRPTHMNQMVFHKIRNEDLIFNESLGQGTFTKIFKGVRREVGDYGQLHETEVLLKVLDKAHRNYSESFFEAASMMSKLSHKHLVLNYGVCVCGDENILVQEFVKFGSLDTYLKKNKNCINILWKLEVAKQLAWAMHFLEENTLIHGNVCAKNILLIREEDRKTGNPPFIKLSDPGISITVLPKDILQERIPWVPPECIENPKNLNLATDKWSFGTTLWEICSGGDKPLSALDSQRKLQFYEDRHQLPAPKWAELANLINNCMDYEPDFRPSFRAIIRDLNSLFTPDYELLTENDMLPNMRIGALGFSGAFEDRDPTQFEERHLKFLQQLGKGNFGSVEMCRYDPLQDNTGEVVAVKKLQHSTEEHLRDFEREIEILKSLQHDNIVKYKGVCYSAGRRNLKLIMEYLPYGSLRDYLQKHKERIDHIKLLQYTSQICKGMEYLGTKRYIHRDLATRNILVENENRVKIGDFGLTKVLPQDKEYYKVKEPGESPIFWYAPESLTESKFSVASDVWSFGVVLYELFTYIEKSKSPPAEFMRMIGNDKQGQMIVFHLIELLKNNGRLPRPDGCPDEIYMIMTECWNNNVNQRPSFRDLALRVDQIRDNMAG

[5] = Oral bioavailability in nude mouse at 50 mg/kg; type: ADME, organism-based; conditions: in vivo
[6] = tested on: HCT-116; experiment: Antiproliferative activity against human HCT116 cells after 48 hrs; type: functional, cell-based; conditions: HCT-116, 48 h
[7] = tested on: HL-60; experiment: Antiproliferative activity against human HL60 cells after 48 hrs; type: functional, cell-based; conditions: HL-60, 48 h
[8] = Half life in human liver microsomes at 5 uM by LC-MS/MS analysis; type: ADME, Microsome
In short: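 5 μM with mouse, rat, dog or human liver microsomes (~0.87 mg/mL), 50 mM potassium phosphate pH 7.4, NADPH regeneration system, 37 °C.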

SMILES | IC50 [1] | IC50 [2] | solubility at 250 µM [3] | IC50 [4] | bioavailability [5] | IC50 [6] | IC50 [7] | half-life at 5 µM [8]
C1=C/CN(Cc2ccccn2)Cc2cccc(c2)Nc2nccc(n2)-c2cccc(c2)OCC/1 | 1450 nM | 480 nM |  | 1350 nM |  |  |  | 
CN1CCN(CCOc2ccc3cc2CN(C)C/C=C/CCOc2cccc(c2)-c2ccnc(n2)N3)CC1 | 250 nM | 900 nM |  | 220 nM |  |  |  | 
C1=C/CN(CC2CC2)Cc2cccc(c2)Nc2nccc(n2)-c2cccc(c2)OCC/1 | 270 nM | 94 nM |  | 1500 nM |  |  |  | 
CC(C)NCC(=O)N1C/C=C/CCOc2cccc(c2)-c2ccnc(n2)Nc2cccc(c2)C1 | 140 nM | 530 nM | 105 µg/mL (≈ 230 µM) |  |  |  |  | 
CCS(=O)(=O)c1ccc2cc1CN(C)C/C=C/CCOc1cccc(c1)-c1ccnc(n1)N2 | 440 nM | 22 nM |  | 100 nM |  |  |  | 
COc1ccc2cc1OCC/C=C/CN(C)Cc1cccc(c1)Nc1nccc-2n1 | 310 nM | 2300 nM |  | 510 nM |  |  |  | 
FC(F)(F)CN1C/C=C/CCOc2cccc(c2)-c2ccnc(n2)Nc2ccc(OCCN3CCCC3)c(c2)C1 | 110 nM | > 10000 nM |  | 220 nM |  |  |  | 
O=C(N1C/C=C/CCOc2cccc(c2)-c2ccnc(n2)Nc2cccc(c2)C1)C(F)(F)F | > 10000 nM | > 10000 nM |  | > 10000 nM |  |  |  | 
COc1cc2cc(c1OCCN1CCCC1)CN(C)C/C=C/CCOc1cccc(c1)-c1ccnc(n1)N2 | 98 nM | 6700 nM |  | 210 nM |  |  |  | 
OCCN1C/C=C/CCOc2cccc(c2)-c2ccnc(n2)Nc2cccc(c2)C1 | 350 nM | 100 nM |  |  |  |  |  | 
O=C1CC/C=C\COc2cccc(c2)-c2ccnc(n2)Nc2cccc(c2)N1 | 1020 nM | 2600 nM |  | 1750 nM |  |  |  | 
CC(C)CN1C/C=C/CCOc2cccc(c2)-c2ccnc(n2)Nc2cccc(c2)C1 | 190 nM | 200 nM |  | 1500 nM |  |  |  | 
CC(C)(C)CN1C/C=C/CCOc2cccc(c2)-c2ccnc(n2)Nc2cccc(c2)C1 | > 10000 nM | > 10000 nM |  | > 10000 nM |  |  |  | 
CN1C/C=C/CC(=O)Nc2cccc(c2)-c2ccnc(n2)Nc2cccc(c2)C1 | 2750 nM | 4600 nM |  | > 10000 nM |  |  |  | 
CN1C/C=C/CCOc2cccc(c2)-c2ccnc(n2)Nc2ccc(OCC(=O)N3CCCC3)c(c2)C1 | 150 nM | 390 nM |  | 140 nM |  |  |  | 
CN1C/C=C/CCOc2cccc(c2)-c2ccnc(n2)Nc2ccc(OC(F)(F)F)c(c2)C1 | 160 nM | 57 nM |  | 150 nM |  |  |  | 
CN1C/C=C/COCc2cccc(c2)-c2ccnc(n2)Nc2cccc(c2)C1 | 210 nM | 660 nM |  | 1700 nM |  |  |  | 
CN1C/C=C/CCOc2cccc(c2)-c2cc(N3CCCC3)nc(n2)Nc2cccc(c2)C1 | > 10000 nM | > 10000 nM |  | > 10000 nM |  |  |  | 
C1=C/CNc2cccc(c2)Nc2nccc(n2)-c2cccc(c2)OCC/1 | 2900 nM | 150 nM |  | 3300 nM |  |  |  | 
Cc1cc2nc(n1)Nc1cccc(c1)CN(C)C/C=C/CCOc1cccc-2c1 | 1700 nM | 4700 nM |  | > 10000 nM |  |  |  | 
CN1C/C=C/CNC(=O)c2cccc(c2)-c2ccnc(n2)Nc2cccc(c2)C1 | > 10000 nM | > 10000 nM |  | > 10000 nM |  |  |  | 
CN1C/C=C/COCc2cccc(c2)Nc2nccc(n2)-c2cccc(c2)C1 | 310 nM | 99 nM |  | 230 nM |  |  |  | 
C1=C/CNCc2cccc(c2)Nc2nccc(n2)-c2cccc(c2)OCC/1 | 110 nM | 21 nM |  |  |  |  |  | 
COCCN1C/C=C/CCOc2cccc(c2)-c2ccnc(n2)Nc2cccc(c2)C1 | 490 nM | 410 nM |  | 1600 nM |  |  |  | 

These reach a lower IC50 [1]. Values come first.

IC50 [1] | IC50 [2] | solubility at 250 µM [3] | IC50 [4] | bioavailability [5] | IC50 [6] | IC50 [7] | half-life at 5 µM [8] | SMILES
93 nM | 170 nM |  | 110 nM |  |  |  |  | CCS(=O)(=O)CCOc1ccc2cc1CN(C)C/C=C/CCOc1cccc(c1)-c1ccnc(n1)N2
77 nM | 24 nM |  | 82 nM |  |  |  |  | CN1C/C=C/CCOc2cccc(c2)-c2ccnc(n2)Nc2ccc(Cl)c(c2)C1
71 nM | 74 nM | 147 µg/mL (≈ 321 µM) | 49 nM |  | 410 nM | 76 nM | 21 min | CN1C/C=C/CCOc2cccc(c2)-c2ccnc(n2)Nc2ccc(N3CCOCC3)c(c2)C1
66 nM | 77 nM |  | 280 nM |  |  |  |  | COc1ccc2cc1CN(C)C/C=C/CCOc1cccc(c1)-c1ccnc(n1)N2
45 nM | 260 nM | 146 µg/mL (≈ 292 µM) | 62 nM |  |  |  |  | CN1C/C=C/CCOc2cccc(c2)-c2ccnc(n2)Nc2ccc(OCCN3CCCCC3)c(c2)C1
42 nM |  |  | 90 nM |  |  |  |  | C1=C/CN(C2CC2)Cc2cccc(c2)Nc2nccc(n2)-c2cccc(c2)OCC/1
40 nM | 300 nM | 154 µg/mL (≈ 307 µM) | 120 nM |  |  |  |  | CN1C/C=C/CCOc2cccc(c2)-c2ccnc(n2)Nc2ccc(OCCN3CCOCC3)c(c2)C1
37 nM | 87 nM |  | 44 nM |  |  |  |  | CN1C/C=C/CCOc2cccc(c2)-c2ccnc(n2)Nc2cc(cc(NC(=O)N3CCOCC3)c2)C1
35 nM | 250 nM | 150 µg/mL (≈ 309 µM) | 56 nM |  |  |  |  | CN1C/C=C/CCOc2cccc(c2)-c2ccnc(n2)Nc2ccc(OCCN3CCCC3)c(c2)C1
30 nM | 300 nM | 150 µg/mL (≈ 308 µM) | 48 nM | 5% |  |  |  | CCN(CC)CCOc1ccc2cc1CN(C)C/C=C/CCOc1cccc(c1)-c1ccnc(n1)N2
29 nM | 310 nM |  | 150 nM |  |  |  |  | N#CCN1C/C=C/CCOc2cccc(c2)-c2ccnc(n2)Nc2ccc(OCCN3CCCC3)c(c2)C1
25 nM | 110 nM |  | 62 nM |  |  |  |  | COCCOc1ccc2cc1CN(C)C/C=C/CCOc1cccc(c1)-c1ccnc(n1)N2
22 nM | 9 nM |  | 160 nM |  |  |  |  | CN1C/C=C/CCOc2cc(F)cc(c2)-c2ccnc(n2)Nc2cccc(c2)C1
19 nM | 7 nM |  | 50 nM |  |  |  |  | CN1C/C=C/CCOc2cccc(c2)-c2ccnc(n2)Nc2cc(N)cc(c2)C1
19 nM | 8 nM |  | 50 nM |  |  |  |  | CN1C/C=C/CCOc2cccc(c2)-c2ccnc(n2)Nc2cc(cc(NC(=O)C(F)(F)F)c2)C1
